Calb FLC: affects C. albicans growth with fluconazole; C. albicans CaCi-2 (fluconazole-resistant clinical isolate) + fluconazole, Alamar Blue growth, 48 h; growth inhibition, % (test concentration not listed); 300,000 tested, 0.57% active; AID 1979;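 active = growth inhibition above about 58% in most replicates, limit read from the data, passing the limit was not always enough; inconclusive = exactly half the replicates above a set limit; inactive = most replicates below a set limit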;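 note: all wells also contain fluconazole at 8 µg/ml as a sub-toxic cotreatment; 0% = median of DMSO wells and 100% = median of geldanamycin control wells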
Beta cell apopt: beta cell apoptosis inhibition. INS-1E cytokine-induced death, ATP luminescence, 48 h; percent of positive-control rescue, neutral wells zero. protection from apoptosis, % (test concentration not listed). 300,000 tested, 0.8% active. AID 435005;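 active = Every replicate reaches about 75%, or at least half do and their mean reaches it too, limit read from the data; inconclusive = At least half of replicates reach the limit but their mean does not; inactive = Under half of replicates reach the limit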;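 note: 0% = cytokine-treated negative control wells and 100% = positive control rescue; higher means more ATP so stronger rescue from cytokine killing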
CSC inhib: cancer stem cell inhibition. AID 2717. inhibition, % at 7.5 µM. cancer stem cell-like cells viability, luminescence. 300,000 tested, 1.1% active; in the data active = inhibition above about 75%; inconclusive = no clear call, values can overlap the other calls; tested in HMLE shEcad cells
Mdm2 MdmX PPI: human Mdm2/MdmX binding inhibition | 330,000 tested, 3% active | SaOS-2 split-luciferase Mdm2/MdmX complementation, luminescence | inhibition, % at 8 µM | O15151+Q00987;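 active = inhibition of at least 50% at 8 µM in the primary screen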
T cruzi repl: blocks replication of Trypanosoma cruzi | T. cruzi beta-gal in NIH3T3, luminescence, 90 h | 300,000 tested, 1.4% active | inhibition, % (test concentration not listed);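 active = mean inhibition across valid replicates above about 55%, limit read from the data; inconclusive = mean below that limit but half or more replicates reach it; inactive = mean below it, under half of replicates reach it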;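 note: signal also drops with host cell toxicity which is not excluded here; 0% = plate median of DMSO wells and 100% = zero luminescence signal; higher percent means less beta-gal luminescence so fewer parasites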
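Assay system: NIH/3T3 fibroblasts plus reporter T. cruzi. Amount: NIH/3T3 cells, 5,000 per well. Buffer or medium: DMEM, 2% fetal bovine serum. Doses: compound pinned at 50 nL/well, DMSO. Schedule: ≥90 h infection period, 3 h prior cell attachment. Signal: luminescent β-galactosidase signal after 60 min lysis. Read-out: parasite load inhibition, %.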
NALP3 yeast inh: blocks the NALP3 inflammasome reconstituted in yeast; Yeast reconstituted NLRP3/ASC/caspase-1, beta-gal luminescence, 24 h; inhibition, % at 10 µM; 330,000 tested, 0.39% active; AID 2825;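 active = inhibition of 50% or more; inactive = inhibition below 50%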;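 note: plate controls were induced DMSO wells for no effect and uninduced yeast grown without galactose for full effect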
Numbers without * were called inactive; ? = inconclusive; . = no result shown; ! = repeats disagree. A selection: hits, their analogues and other compounds. The true share with any hit is near 5.3%.

SMILES	Calb FLC	Beta cell apopt	CSC inhib	Mdm2 MdmX PPI	T cruzi repl	NALP3 yeast inh
CCOc1ccc2oc(=O)cc(CN3CCN(Cc4ccccc4)CC3)c2c1	-4.9	-6.0	6.8	2.6	58.5*	29.4
COCC(=O)OCC(=O)c1cc(C)n(-c2ccc(Br)cc2)c1C	0.3	-12.8	15.4	7.1	-2.3	-4.1
O=C(Nc1cc(Oc2ccccc2)cc([N+](=O)[O-])c1)C12CC3CC(C1)CC(n1cnc(Cl)n1)(C3)C2	-13.3	.	20.8	22.2	61.7*	9.4
Cc1nc2sc(C(c3cccc(F)c3)N3CCCC(C)C3)c(O)n2n1 (stereo not given)	85.4*	0.7	20.8	-3.8	-6.4	8.2
CCNC(=O)Nc1ccccc1C(=O)OC	6.0	.	-11.4	20.6	-23.5	6.2
COc1ccc(-c2sc3ccccc3c2-c2ccc(O)cc2)cc1	.	8.9	106.7*	37.0	.	23.2
COc1ccccc1N(C)S(=O)(=O)c1ccc(C)c(C(=O)N2CCCCCC2)c1	.	.	.	-3.9	.	8.1
CCCCCCSc1nnc2[nH]c(=O)cc(N)n12	94.3*	-1.0	-4.4	14.9	-10.8	-4.7
CCCCOc1ccc(N=Cc2cccs2)cc1	-3.2	-3.9	2.3	6.9	28.4	3.5
Cc1[nH]c2c(Cl)cccc2c(=O)c1CN1CCCCCC1	.	-2.4	7.5	20.4	57.2*	5.4
O=C(O)COc1ccccc1/C=N/NC(=O)CSc1nc2ccccc2s1	-3.1	-5.6	0.3	-17.2	-0.3	11.3
Cc1occc1C(=O)Nc1ccc(OCc2ccccc2)cc1	0.2	18.2	90.1*	-84.4	-10.2	7.8
Cc1sc2cc3c(c(C(=O)c4ccccc4)[n+]2c1C)-c1cccc2cccc-3c12	56.7	99.5*	35.0	.	73.8*	.
Cc1ccn2c(NC(=O)c3ccccc3)c(-c3ccccc3)nc2c1	19.5	-5.4	-7.5	-15.5	-3.0	22.6
CN1C(=O)/C(=C\C(=O)c2cccs2)c2ccccc21	97.3*	.	.	22.9	-26.1	20.2
CCCc1cc(=O)[nH]c(SCC(=O)Nc2ccc(Br)cc2Br)n1	59.9*	-4.5	-5.7	-5.7	-7.6	33.3
COc1ccc(/C=C(/C(=O)c2cccs2)N2C=CC=CC2=C(C#N)C#N)cc1	29.1	.	.	.	3.5	.
O=[N+]([O-])c1cc(Cl)cc(/C=N/NC(=S)Nc2ccc(S(=O)(=O)N3CCOCC3)cc2)c1O	108.6*	12.5	22.7	7.2	14.5	13.3
CC1(C)OC(=O)C(=Cc2ccc(-c3ccc(Cl)c(C(=O)O)c3)o2)C(=O)O1	-1.0	-5.8	-4.7	-21.3	-10.9	-4.6
CN1CCN(C(=S)NC(=O)c2ccc(C(C)(C)C)cc2)CC1	0.4	-8.5	0.1	-9.8	-4.1	9.5
Oc1ccc(N2CCN(C(=S)NCCc3ccccc3)CC2)cc1	106.2*	2.8	1.2	16.6	23.0	16.3
Cc1ccc(OCC(=O)OCCN2C(=O)c3ccccc3C2=O)cc1C	-2.9	-6.1	4.2	24.3	-13.9	-4.9
O=C(O)COc1ccccc1C(Nc1cccnc1)c1cc(Cl)c2cccnc2c1O (stereo not given)	100.4*	.	.	-15.2	-22.8	16.7
CN1CCN(c2ccc(S(=O)(=O)N3CCCCC3)cc2NC(=O)COc2cccc(Cl)c2)CC1	-4.2	4.6	8.4	27.7	66.1*	13.7
N#C/C(=C\c1ccc(O)c(O)c1)C(=O)Nc1cccc2ncccc12	96.8*	-4.5	17.3	-4.1	-4.7	24.5
SMILES	Calb FLC	Beta cell apopt	CSC inhib	Mdm2 MdmX PPI	T cruzi repl	NALP3 yeast inh
CCOc1ccc(CNCCCSc2ncccn2)cc1	-31.6	-1.0	-10.2	-7.6	54.9*	16.8
CCc1ccc(N2CN=c3s/c(=C\c4ccccc4)c(=O)n3C2)cc1	4.4	2.5	-0.5	-24.0	10.6	25.6
CCCOc1nc2c(c(=O)n(C)c(=O)n2C)n1CCC	-6.4	-9.1	-21.7	-5.9	1.2	11.1
C=CCn1c(SCC(=O)Nc2ccccc2OC)nc2c([nH]c3ccccc32)c1=O	.	6.9	4.8	37.7	4.5	17.2
O=C(/C=C/c1ccccc1)Nn1c(-c2cccs2)nc2ccccc2c1=O	94.8*	-0.9	1.2	18.0	17.7	6.8
Cc1cc(N/N=C/c2ccc(Cl)cc2)nc(NCc2ccccc2)n1	7.6	24.0	29.0	44.8	80.1*	20.9
COc1ccc(N2CCN(C(=O)CSc3nc(C)cs3)CC2)cc1	0.2	-3.1	7.1	-16.2	-7.2	7.3
CC(=O)Nc1nnc(SCC(=O)N2CCN(Cc3ccccc3)CC2)s1	-5.9	-0.9	-4.9	13.0	-2.4	3.2
Cc1cc(N/N=C/c2ccc(F)cc2)nc(-n2nc(C)cc2C)n1	-13.3	109.9*	4.8	13.3	?	23.7
Cc1oc(-c2cccc(Cl)c2)nc1CN1CCC(C(=O)NCCCN2CCCC2=O)CC1	7.9	-4.8	.	21.2	-10.9	5.9
CCOc1ccc(C(=O)Nc2ccccc2C(=O)O)cc1	-23.6	2.9	17.0	-35.9	-3.1	4.3
O=C(/C=C/c1ccc(F)cc1)NC(=S)N1CCCCC1c1cccnc1 (stereo not given)	-2.8	0.7	-7.4	4.5	23.7	13.0
OCCN1CCN(Cc2cc(Cl)c3cccnc3c2O)CC1	102.8*	2.6	22.5	44.3	-11.0	25.6
COc1ccc(NS(=O)(=O)c2ccc(N3CCOCC3)c(N)c2)cc1	.	76.4*	25.7	-6.5	.	30.7
COc1ccc(C(=O)NNc2ccccc2)cc1OC	106.1*	-9.2	82.9*	-23.8	3.1	2.2
N#Cc1ccc(Oc2ccc(S(=O)(=O)N3CCCCC3)cn2)cc1	2.7	1.9	-10.8	-6.0	-2.1	-30.2
COc1cc(NC(=O)C(=O)N2CCN(C)CC2)c(OC)cc1Cl	-5.4	59.9	-1.3	14.6	-6.4	9.3
COc1ccc(N(CC(=O)N/N=C/c2ccc(OC)c(OC)c2)S(=O)(=O)c2ccccc2)cc1	3.2	8.0	-1.2	17.9	-3.4	17.4
C/C(=N\NC(=O)c1cc(-c2cccc([N+](=O)[O-])c2)n[nH]1)c1ccccc1O	9.9	.	79.8*	.	60.8*	.
COc1ccc(-c2ccc(-c3nnc(Cc4ccc(OC)c(OC)c4)o3)cc2)cc1	3.3	0.0	-1.6	-2.0	-11.0	-3.4
CC(/C=N/NC(=O)c1cc(C2CC2)[nH]n1)=C\c1ccccc1	43.7	7.8	36.2	39.7	3.5	2.6
CCOc1ccc(Nc2cc(C)nc(-n3nc(C)cc3C)n2)cc1	26.2	91.3*	57.1	43.6	51.2	30.3
Fc1ccc(CNc2nc(-c3ccccc3)nc3ccccc23)cc1	-6.6	.	.	7.1	57.2*	7.1

Bioassay records as filed in PubChem.
